Values belong to the molecule of their own block, whether it stands above or below them.
Key:
[1] = tested on: HEK293; assay: Fluorescence intensity in buffer at 1 uM at pH 5 to 8 at 25 degC after 12 hrs using 6'-HF488-labeled compound by fluorescence spectroscopy; details: pH 5, 12 h
[2] = tested on: HEK293; assay: Fluorescence intensity in buffer at 1 uM at pH 5 to 8 at 25 degC after 12 hrs using 5'-HF488-labeled compound by fluorescence spectroscopy; details: pH 5, 12 h
[3] = tested on: HEK293; assay: Fluorescence intensity in buffer at 1 uM at pH <7 at 25 degC after 12 hrs using FAM-labeled compound by fluorescence spectroscopy
[4] = Drug uptake in cytoplasm of human U87MG cells at 1 uM after 24 hrs using HF488-labeled compound by lysotracker deep red/DAPI based fluorescence assay; format: ADME, cell-based; details: u-87mg atcc
Summary of the method: (§1)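 Cells treated with 1 µM HF488-labeled PNA in Opti-MEM at 37 °C, 10% CO2, for 24 h. Acidic organelles then stained with LysoTracker Deep Red and nuclei with DAPI. Intracellular localization assessed by fluorescence microscopy.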

[5] = Drug uptake in cytoplasm of human MDA-MB-231 cells at 1 uM after 24 hrs using HF488-labeled compound by lysotracker deep red/DAPI based fluorescence assay; format: ADME, cell-based; details: mda-mb-231, 24 h
Summary of the method: as §1

[6] = Drug uptake in cytoplasm of HEK293 cells at 1 uM after 24 hrs using HF488-labeled compound by lysotracker deep red/DAPI based fluorescence assay; format: ADME, cell-based; details: human, hek293, 24 h
Summary of the method: as §1

[7] = Drug uptake in cytoplasm of human Caco2 cells at 1 uM after 24 hrs using HF488-labeled compound by lysotracker deep red/DAPI based fluorescence assay; format: ADME, cell-based; details: caco-2, 24 h
Summary of the method: as §1

[8] = Binding affinity to dsRNA (unknown origin) after 350 to 600 secs by isothermal titration calorimetry assay
[9] = tested on: HEK293; assay: Drug uptake in HEK293 cells at 1 uM after 12 hrs using FAM-labeled compound by flow cytometric method; format: ADME, cell-based; details: human, hek293, 12 h
Summary of the method: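 HEK293 cells incubated 12 h at 37 °C with 1 µM labeled PNA in Opti-MEM. Cells harvested, resuspended in DPBS and analysed by flow cytometry.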

[10] = tested on: HEK293; assay: Drug degradation in HEK293 cells assessed as photobleaching rate at 1 uM after 12 scans using FAM-labeled compound by DAPI staining-based laser scanning microscopic method; format: ADME, cell-based; details: human, hek293, 1 µM
Summary of the method: (§2)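 Live HEK293 cells incubated 12 h at 37 °C with 1 µM labeled PNA in Opti-MEM, then nuclei stained with DAPI. Laser scanning confocal images (63× objective) taken at 32-s intervals over 30 min, scan average 8. Photostability given as MFI of each scan divided by MFI of the first scan, as a percentage. Mean of three experiments.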

[11] = tested on: HEK293; assay: Drug degradation in HEK293 cells assessed as photobleaching rate at 1 uM after 4 scans using FAM-labeled compound by DAPI staining-based laser scanning microscopic method; format: ADME, cell-based; details: human, hek293, 1 µM
Summary of the method: as §2

Fluorescence intensity [1]: Active | Fluorescence intensity [2]: Active | Fluorescence intensity [3]: Not Active
Compound: Cc1cn(CC(=O)N(CCNC(=O)CN(CCNC(=O)CN(CCNC(=O)CN(CCNC(=O)[C@H](CCCCN)NC(=O)COCCOCCNC(=O)COCCOCCN)C(=O)Cn2ccc(N)nc2=O)C(=O)Cn2cc(C)c(=O)[nH]c2=O)C(=O)Cn2ccc(N)nc2=O)CC(=O)NCCN(CC(=O)NCCN(CC(=O)NCCN(CC(=O)NCCN(CC(=O)NCCN(CC(=O)N[C@@H](CCCCN)C(=O)N[C@@H](CCCCN)C(=O)N[C@@H](CCCCN)C(N)=O)C(=O)Cn2ccc(N)nc2=O)C(=O)Cn2ccc(N)nc2=O)C(=O)Cn2cc(C)c(=O)[nH]c2=O)C(=O)Cn2cc(C)c(=O)[nH]c2=O)C(=O)Cn2ccc(N)nc2=O)c(=O)[nH]c1=O

Drug uptake [4]: Active | Drug uptake [5]: Active | Drug uptake [6]: Active | Drug uptake [7]: Active
Compound: Cc1cn(CC(=O)N(CCNC(=O)CN(CCNC(=O)CN(CCNC(=O)CN(CCNC(=O)[C@@H](N)CCCCN)C(=O)Cc2ccc(N)nc2)C(=O)Cn2cc(C)c(=O)[nH]c2=O)C(=O)Cc2ccc(N)nc2)CC(=O)NCCN(CC(=O)NCCN(CC(=O)NCCN(CC(=O)NCCN(CC(=O)NCCN(CC(=O)N[C@@H](CCCCN)C(=O)N[C@@H](CCCCN)C(=O)N[C@@H](CCCCN)C(N)=O)C(=O)Cc2ccc(N)nc2)C(=O)Cc2ccc(N)nc2)C(=O)Cn2cc(C)c(=O)[nH]c2=O)C(=O)Cn2cc(C)c(=O)[nH]c2=O)C(=O)Cc2ccc(N)nc2)c(=O)[nH]c1=O

Kd [8]: 7.35 nM
Compound: Cc1cn(CC(=O)N(CCNC(=O)CN(CCNC(=O)CN(CCNC(=O)CN(CCNC(=O)[C@@H](N)CCCCN)C(=O)Cc2ccc(N)nc2)C(=O)Cn2cc(C)c(=O)[nH]c2=O)C(=O)Cc2ccc(N)nc2)CC(=O)NCCN(CC(=O)NCCN(CC(=O)NCCN(CC(=O)NCCN(CC(=O)NCCN(CC(=O)N[C@H](CCCCN)C(=O)N[C@@H](CCCCN)C(=O)N[C@H](CCCCN)C(N)=O)C(=O)Cc2ccc(N)nc2)C(=O)Cc2ccc(N)nc2)C(=O)Cn2cc(C)c(=O)[nH]c2=O)C(=O)Cn2cc(C)c(=O)[nH]c2=O)C(=O)Cc2ccc(N)nc2)c(=O)[nH]c1=O

Drug uptake [9]: Active | Drug degradation [10]: 50% | Drug degradation [11]: 20%
Compound: Cc1cn(CC(=O)N(CCNC(=O)CN(CCNC(=O)CN(CCNC(=O)CN(CCNC(=O)[C@H](CCCCN)NC(=O)COCCOCCNC(=O)COCCOCCNC(=O)[C@@H](N)CCCCN)C(=O)Cc2ccc(N)nc2)C(=O)Cn2cc(C)c(=O)[nH]c2=O)C(=O)Cc2ccc(N)nc2)CC(=O)NCCN(CC(=O)NCCN(CC(=O)NCCN(CC(=O)NCCN(CC(=O)NCCN(CC(=O)N[C@@H](CCCCN)C(=O)N[C@@H](CCCCN)C(=O)N[C@@H](CCCCN)C(N)=O)C(=O)Cc2ccc(N)nc2)C(=O)Cc2ccc(N)nc2)C(=O)Cn2cc(C)c(=O)[nH]c2=O)C(=O)Cn2cc(C)c(=O)[nH]c2=O)C(=O)Cc2ccc(N)nc2)c(=O)[nH]c1=O
